Measured values published in ChEMBL document CHEMBL1629548, “In vitro activities of tigecycline against clinical isolates of Aeromonas, Vibrio, and Salmonella species in Taiwan” (2008).
Converted amounts (≈) assume the structure as drawn.

Experiments:
[1] = system: Salmonella typhimurium; assay: Antimicrobial activity against Salmonella serotype Typhimurium by broth microdilution method; assay type: functional, Salmonella enterica subsp. enterica serovar Typhimurium; details: Salmonella enterica
Procedure, shortened: (§1)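 Clinical isolates from Taiwan; tigecycline and tetracycline MICs by broth microdilution per CLSI guidelines, tested over 0.03 μg/ml to 128 μg/ml; a control strain was included.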

[2] = system: Salmonella; assay: Antimicrobial activity against tetracycline-susceptible Salmonella sp. Isolate by broth microdilution method; assay type: functional; procedure, shortened: as §1
[3] = system: Aeromonas caviae; assay: Antimicrobial activity against Aeromonas caviae by broth microdilution method; assay type: functional; procedure, shortened: as §1
[4] = system: Aeromonas hydrophila; assay: Antimicrobial activity against Aeromonas hydrophila by broth microdilution method; assay type: functional; procedure, shortened: as §1
[5] = system: Aeromonas hydrophila; assay: Antimicrobial activity against Aeromonas hydrophila assessed as percent tetracyclin-resistant isolate at 0.25 to >16 ug/ml by broth microdilution method; assay type: functional
Procedure, shortened: (§2)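 Tetracycline MICs for clinical isolates were determined by broth microdilution over 0.03 to 128 μg/ml. The reported value is the rate of isolates not susceptible to tetracycline for each species or serogroup.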

[6] = system: Salmonella; assay: Antimicrobial activity against Salmonella serogroup O7 by broth microdilution method; assay type: functional; procedure, shortened: as §1
[7] = system: Aeromonas caviae; assay: Antimicrobial activity against tigecycline-intermediate Aeromonas caviae isolate by broth microdilution method; assay type: functional; procedure, shortened: as §1
[8] = system: Vibrio; assay: Antimicrobial activity against tetracycline-susceptible Vibrio sp. Isolate by broth microdilution method; assay type: functional; procedure, shortened: as §1
[9] = Antimicrobial activity against Salmonella serotype Choleraesuis by broth microdilution method; assay type: functional, Salmonella enterica subsp. enterica serovar Choleraesuis; details: Salmonella enterica
Procedure, shortened: (§3)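 Tigecycline MICs for clinical isolates (Taiwan) were determined by broth microdilution over 0.03 to 128 μg/ml. A control strain was included, and its MICs had to fall within the recommended range. Susceptible, intermediate and resistant categories were assigned from the MICs using US FDA and EUCAST breakpoints.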

[10] = system: Salmonella; assay: Antimicrobial activity against Salmonella serogroup O7 assessed as percent tetracyclin-resistant isolate at 1 to >128 ug/ml by broth microdilution method; assay type: functional; procedure, shortened: as §2
[11] = system: Aeromonas sp.; assay: Antimicrobial activity against tetracycline-susceptible Aeromonas sp. isolate by broth microdilution method; assay type: functional; procedure, shortened: as §1
[12] = system: Salmonella; assay: Antimicrobial activity against Salmonella serogroup O8 assessed as percent tetracyclin-resistant isolate at 1 to >128 ug/ml by broth microdilution method; assay type: functional; procedure, shortened: as §2
[13] = system: Aeromonas sobria; assay: Antimicrobial activity against Aeromonas sobria assessed as percent tetracyclin-resistant isolate at 0.25 to >16 ug/ml by broth microdilution method; assay type: functional; procedure, shortened: as §2
[14] = system: Salmonella; assay: Antimicrobial activity against Salmonella serogroup O9 assessed as percent tetracyclin-resistant isolate at 1 to >128 ug/ml by broth microdilution method; assay type: functional; procedure, shortened: as §2
[15] = system: Salmonella; assay: Antimicrobial activity against Salmonella serogroup O8 by broth microdilution method; assay type: functional; procedure, shortened: as §1
[16] = system: Aeromonas caviae; assay: Antimicrobial activity against Aeromonas caviae assessed as percent tetracyclin-resistant isolate at 0.25 to >16 ug/ml by broth microdilution method; assay type: functional; procedure, shortened: as §2
[17] = system: Salmonella; assay: Antimicrobial activity against Salmonella serogroup O9 by broth microdilution method; assay type: functional; procedure, shortened: as §1
[18] = system: Vibrio cholerae; assay: Antimicrobial activity against Vibrio cholerae non-O1 assessed as percent tetracyclin-resistant isolate at 0.12 to 16 ug/ml by broth microdilution method; assay type: functional
[19] = system: Salmonella typhimurium; assay: Antimicrobial activity against Salmonella serotype Typhimurium assessed as percent tetracyclin-resistant isolate at 1 to >128 ug/ml by broth microdilution method; assay type: functional, Salmonella enterica subsp. enterica serovar Typhimurium; procedure, shortened: as §2
[20] = system: Aeromonas sp.; assay: Antimicrobial activity against tetracycline-nonsusceptible Aeromonas sp. isolate by broth microdilution method; assay type: functional; procedure, shortened: as §1
[21] = system: Vibrio; assay: Antimicrobial activity against tetracycline-nonsusceptible Vibrio sp. Isolate by broth microdilution method; assay type: functional; procedure, shortened: as §1
[22] = system: Salmonella; assay: Antimicrobial activity against tetracycline-nonsusceptible Salmonella sp. Isolate by broth microdilution method; assay type: functional; procedure, shortened: as §1
[23] = Antimicrobial activity against Salmonella serotype Choleraesuis assessed as percent tetracyclin-resistant isolate at 1 to >128 ug/ml by broth microdilution method; assay type: functional, Salmonella enterica subsp. enterica serovar Choleraesuis; procedure, shortened: as §2
[24] = system: Aeromonas sobria; assay: Antimicrobial activity against Aeromonas sobria by broth microdilution method; assay type: functional; procedure, shortened: as §1
[25] = system: Vibrio cholerae; assay: Antimicrobial activity against Vibrio cholerae non-O1 by broth microdilution method; assay type: functional; procedure, shortened: as §3

CN(C)[C@@H]1C(O)=C(C(N)=O)C(=O)[C@@]2(O)C(O)=C3C(=O)c4c(O)cccc4[C@@](C)(O)[C@H]3C[C@@H]12 [TETRACYCLINE]
MIC90 [1]: > 128 µg/mL
MIC [2]: ≤ 4 µg/mL
MIC90 [3]: 16 µg/mL (≈ 36 µM)
MIC90 [4]: 16 µg/mL (≈ 36 µM)
Activity [5]: 36%
MIC90 [6]: > 128 µg/mL
MIC [7]: > 128 µg/mL
MIC [8]: ≤ 4 µg/mL
MIC90 [9]: > 128 µg/mL
Activity [10]: 38%
MIC [11]: ≤ 4 µg/mL
Activity [12]: 71%
Activity [13]: 57%
Activity [14]: 16%
MIC90 [15]: > 128 µg/mL
Activity [16]: 37%
MIC90 [17]: > 128 µg/mL
Activity [18]: 8%
Activity [19]: 65%
MIC [20]: ≥ 8 µg/mL
MIC [21]: ≥ 8 µg/mL
MIC [22]: ≥ 8 µg/mL
Activity [23]: 84%
MIC90 [24]: 16 µg/mL (≈ 36 µM)
MIC90 [25]: 1 µg/mL (≈ 2.25 µM)
